Assay results as given in ChEMBL document CHEMBL4422632, “Design of Novel Inhibitors of Human Thymidine Phosphorylase: Synthesis, Enzyme Inhibition, in Vitro Toxicity, and Impact on Human Glioblastoma Cancer” (J Med Chem, 2019).
Activity calls are given as the source filed them. The calls are words filed in the database; no cut-off is given here.

What was measured:
[1] = Cytotoxicity against human HepG2 cells assessed as cell viability at 1000 uM after 72 hrs by MTT assay relative to control; format: cell-based; details: read-out: Activity
Method in brief: (§1)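 Cells grown in DMEM with 10% FBS at 37 °C, 5% CO₂; seeded 2 x 10³ cells/well, adhered 24 h, then exposed 72 h. MTT: 1 mg/mL for 3 h, formazan in DMSO, absorbance 595 nm. NRU: neutral red 25 µg/mL in serum-free medium for 3 h, desorbed in ethanol:acetic acid:water. Viability as % of untreated control; mean ± SEM of three to five independent experiments in triplicate.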

[2] = Cytotoxicity against human HepG2 cells assessed as cell viability at 100 uM after 72 hrs by neutral red uptake-based assay relative to control; details: read-out: Activity; method in brief: as §1
[3] = Cytotoxicity against African green monkey Vero cells assessed as cell viability at 50 uM after 72 hrs by neutral red uptake-based assay relative to control; details: chlorocebus sabaeus, read-out: Activity; method in brief: as §1
[4] = Cytotoxicity against African green monkey Vero cells assessed as cell viability at 100 uM after 72 hrs by neutral red uptake-based assay relative to control; details: chlorocebus sabaeus, read-out: Activity; method in brief: as §1
[5] = Cytotoxicity against human HaCaT cells assessed as cell viability at 25 uM after 72 hrs by MTT assay relative to control; format: cell-based; details: read-out: Activity; method in brief: as §1
[6] = Cytotoxicity against human HaCaT cells assessed as cell viability at 1000 uM after 72 hrs by MTT assay relative to control; format: cell-based; details: read-out: Activity; method in brief: as §1
[7] = Cytotoxicity against human HaCaT cells assessed as cell viability at 25 uM after 72 hrs by neutral red uptake-based assay relative to control; details: read-out: Activity; method in brief: as §1
[8] = Cytotoxicity against human HaCaT cells assessed as cell viability at 100 uM after 72 hrs by neutral red uptake-based assay relative to control; details: read-out: Activity; method in brief: as §1
[9] = Cytotoxicity against human HaCaT cells assessed as cell viability at 1000 uM after 72 hrs by neutral red uptake-based assay relative to control; details: read-out: Activity; method in brief: as §1
[10] = Cytotoxicity against mouse RAW264.7 cells assessed as cell viability at 50 uM after 72 hrs by MTT assay relative to control; format: cell-based; details: read-out: Activity
Method in brief: (§2)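 Cells kept in DMEM with 10% heat-inactivated FBS, 1% penicillin-streptomycin and 0.1% fungizone at 37 °C, 5% CO₂. U-87 MG seeded at 2 x 10^3 cells/well, RAW 264.7 at 5 x 10^2, adhered 24 h, then exposed 72 h. MTT: 1 mg/mL for 3 h, formazan in DMSO, A595. NRU: 25 μg/mL dye, 3 h, ethanol:acetic acid:water desorb. Untreated wells = 100%; three to five independent experiments in triplicate.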

[11] = Cytotoxicity against mouse RAW264.7 cells assessed as cell viability at 100 uM after 72 hrs by MTT assay relative to control; format: cell-based; details: read-out: Activity; method in brief: as §2
[12] = Cytotoxicity against mouse RAW264.7 cells assessed as cell viability at 250 uM after 72 hrs by MTT assay relative to control; format: cell-based; details: read-out: Activity; method in brief: as §2
[13] = Cytotoxicity against mouse RAW264.7 cells assessed as cell viability at 25 uM after 72 hrs by neutral red uptake-based assay relative to control; details: read-out: Activity; method in brief: as §2
[14] = Cytotoxicity against mouse RAW264.7 cells assessed as cell viability at 500 uM after 72 hrs by neutral red uptake-based assay relative to control; details: read-out: Activity; method in brief: as §2
[15] = Cytotoxicity against human U87MG cells assessed as cell viability at 25 uM after 72 hrs by MTT assay relative to control; format: cell-based, U-87MG ATCC; details: read-out: Activity; method in brief: as §2
[16] = Cytotoxicity against human U87MG cells assessed as cell viability at 100 uM after 72 hrs by MTT assay relative to control; format: cell-based, U-87MG ATCC; details: read-out: Activity; method in brief: as §1
[17] = Cytotoxicity against human U87MG cells assessed as cell viability at 50 uM after 72 hrs by neutral red uptake-based assay relative to control; parameters: species or system U-87MG ATCC; details: read-out: Activity; method in brief: as §2
[18] = Cytotoxicity against human U87MG cells assessed as cell viability at 100 uM after 72 hrs by neutral red uptake-based assay relative to control; parameters: species or system U-87MG ATCC; details: read-out: Activity; method in brief: as §1
Cytochrome P450 3A4 = Cytochrome P450 3A4 (Homo sapiens, UniProt P08684); test: Inhibition of CYP3A4 in human liver microsomes by HPLC-MS/MS analysis; format: ADME
Cytochrome P450 2D6 = Cytochrome P450 2D6 (Homo sapiens, UniProt P10635); test: Inhibition of CYP2D6 in human liver microsomes by HPLC-MS/MS analysis; format: ADME
[19] = Cmax in CF1 mouse at 50 mg/kg, ip by non-compartmental analysis; format: ADME, organism-based; parameters: dose 50 mg/kg, route intraperitoneal; details: in vivo
Method in brief: (§3)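 Male CF1 mice received a single ip injection of 50 mg/kg in 0.9% saline; 3 animals per time point, killed 0.03, 0.08, 0.25, 0.5, 1 and 2 h after dosing; blood collected in heparin tubes.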

[20] = AUCt in CF1 mouse at 50 mg/kg, ip by non-compartmental analysis; format: ADME, organism-based; details: in vivo; method in brief: as §3
[21] = AUC (0 to infinity) in CF1 mouse at 50 mg/kg, ip by non-compartmental analysis; format: ADME, organism-based; parameters: dose 50 mg/kg, time infinity, route intraperitoneal; details: in vivo; method in brief: as §3
[22] = AUCM (0 to infinity) in CF1 mouse at 50 mg/kg, ip by non-compartmental analysis; format: ADME, organism-based; details: in vivo
[23] = MRT in CF1 mouse at 50 mg/kg, ip by non-compartmental analysis; format: ADME, organism-based; details: in vivo
U-87 MG [24] = test: Antitumor activity against human U87MG cells xenografted in BALB/c nude mouse assessed as tumor growth inhibition 50 mg/kg/day, ip administered for 14 days; format: functional, organism-based; details: U-87MG ATCC
Method in brief: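 5 x 10⁵ U-87 MG cells implanted subcutaneously in right flank of male BALB/c nude mice; at about 50 mm³, randomized to saline or ip 50 mg/kg/day, with temozolomide 50 mg/kg/day in the combination arm, for 14 days. Relative tumor volume = volume on day / day 0; TGI on day 14 = [1 − RTV treated/RTV control] x 100. Two-way ANOVA with Bonferroni.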

U-87 MG [25] = test: Anti-angiogenic activity in tumor of human U87MG cells xenografted in nude BALB/c mouse assessed as reduction in number of blood vessels at 50 mg/kg, ip administered for 14 days by hematoxylin and eosin-staining based light microscopy; format: functional, organism-based; details: U-87MG ATCC
Method in brief: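 U-87 MG flank xenografts (5 x 10⁵ cells) in male nude mice; ip treatment daily from about 50 mm³ for 14 days, with temozolomide at 50 mg/kg/day in the co-treatment arm. Vessel density counted on HE-stained 3 µm sections by hot-spot method, mean of four fields per tumor at x200, avoiding gross haemorrhage. One-way ANOVA/Dunnett.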

U-87 MG [26] = test: In-vivo inhibition of cell proliferation in human U87MG cells xenografted in BALB/c nude mouse at 50 mg/kg, ip after 14 days by Ki-67b-staining based assay; format: functional, organism-based; details: U-87MG ATCC
Method in brief: (§4)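 Male BALB/c nude mice implanted subcutaneously with 5 x 10⁵ U-87 MG cells in the right flank. Treated IP at 50 mg/kg/day for 14 days, with saline controls, starting once tumors reached about 50 mm³. Tumors fixed in formaldehyde and cut at 3 µm. Citrate pH 6 antigen retrieval.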

U-87 MG [27] = test: Induction of apoptosis in human U87MG cells xenografted in BALB/c nude mouse assessed as caspase-3 levels at 50 mg/kg, ip after 14 days by immunohistochemistry; format: functional, organism-based; details: U-87MG ATCC; method in brief: as §4
Cytochrome P450 2E1 = Cytochrome P450 2E1 (Homo sapiens, UniProt P05181); test: Inhibition of CYP2E1 in human liver microsomes by HPLC-MS/MS analysis; format: ADME
Sequence of Cytochrome P450 2E1 (P05181 whole entry): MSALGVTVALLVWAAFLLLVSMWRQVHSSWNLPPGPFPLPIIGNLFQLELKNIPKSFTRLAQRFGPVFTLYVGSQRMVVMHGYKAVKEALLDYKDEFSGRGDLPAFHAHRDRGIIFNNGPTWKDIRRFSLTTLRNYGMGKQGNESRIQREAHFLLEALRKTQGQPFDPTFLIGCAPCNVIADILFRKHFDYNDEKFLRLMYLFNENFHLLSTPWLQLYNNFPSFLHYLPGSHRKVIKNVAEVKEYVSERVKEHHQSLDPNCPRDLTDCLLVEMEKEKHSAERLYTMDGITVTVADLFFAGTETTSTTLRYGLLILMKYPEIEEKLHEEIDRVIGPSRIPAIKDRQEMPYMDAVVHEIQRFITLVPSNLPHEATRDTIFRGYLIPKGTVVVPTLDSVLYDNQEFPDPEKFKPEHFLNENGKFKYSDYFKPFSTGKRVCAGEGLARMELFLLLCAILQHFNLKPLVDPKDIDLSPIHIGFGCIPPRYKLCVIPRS

Sequence of Cytochrome P450 3A4 (P08684 whole entry): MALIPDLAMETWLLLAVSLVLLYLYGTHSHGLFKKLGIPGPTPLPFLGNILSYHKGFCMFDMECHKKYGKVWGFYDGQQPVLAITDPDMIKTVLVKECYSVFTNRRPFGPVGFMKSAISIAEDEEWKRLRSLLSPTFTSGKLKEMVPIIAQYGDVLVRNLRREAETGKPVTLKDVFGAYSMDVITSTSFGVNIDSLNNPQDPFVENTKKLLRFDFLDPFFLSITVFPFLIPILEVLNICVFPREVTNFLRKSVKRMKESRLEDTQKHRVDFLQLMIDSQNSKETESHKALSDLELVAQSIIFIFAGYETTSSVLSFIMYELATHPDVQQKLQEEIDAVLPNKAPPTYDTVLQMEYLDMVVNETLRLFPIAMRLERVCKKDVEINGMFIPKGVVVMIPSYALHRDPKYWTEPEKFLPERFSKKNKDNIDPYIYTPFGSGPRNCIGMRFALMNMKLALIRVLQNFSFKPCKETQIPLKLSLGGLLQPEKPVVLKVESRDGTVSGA
Sequence of Cytochrome P450 2D6 (P10635 whole entry): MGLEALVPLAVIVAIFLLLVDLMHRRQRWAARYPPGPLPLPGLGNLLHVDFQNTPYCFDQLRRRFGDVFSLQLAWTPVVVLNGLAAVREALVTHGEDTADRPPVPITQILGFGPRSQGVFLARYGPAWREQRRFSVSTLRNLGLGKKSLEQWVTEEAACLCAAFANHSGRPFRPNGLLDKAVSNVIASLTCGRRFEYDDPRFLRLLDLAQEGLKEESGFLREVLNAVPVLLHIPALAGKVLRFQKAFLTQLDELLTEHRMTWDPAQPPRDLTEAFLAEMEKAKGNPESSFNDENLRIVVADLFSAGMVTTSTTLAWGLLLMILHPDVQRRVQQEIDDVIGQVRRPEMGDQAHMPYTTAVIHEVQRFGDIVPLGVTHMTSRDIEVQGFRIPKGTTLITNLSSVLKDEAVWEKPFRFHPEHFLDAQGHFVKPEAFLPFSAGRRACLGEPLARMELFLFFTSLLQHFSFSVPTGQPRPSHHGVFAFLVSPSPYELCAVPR

- IC50 (Cytochrome P450 3A4): > 100 µM
- IC50 (Cytochrome P450 2D6): > 100 µM
- Cmax [19]: 34800 ng/mL
- AUC(0-t) [20]: 16900 ng·h/mL
- AUC [21]: 17400 ng·h/mL
- AUMC [22]: 7.6 µg·h²/mL
- MRT [23]: 24 min
- IC50 (Cytochrome P450 2E1): > 100 µM
Structure (SMILES): O=c1[nH]c(CNC(CO)CO)c(I)c(=O)[nH]1
- viability at 72 h, 1000 µM [1]: 82%
- viability at 72 h, 100 µM [2]: 102%
- viability at 72 h, 50 µM [3]: 112%
- viability at 72 h, 100 µM [4]: 108%
- viability at 72 h, 25 µM [5]: 105%
- viability at 72 h, 1000 µM [6]: 81%
- viability at 72 h, 25 µM [7]: 100%
- viability at 72 h, 100 µM [8]: 104%
- viability at 72 h, 1000 µM [9]: 75%
- viability at 72 h, 50 µM [10]: 99%
- viability at 72 h, 100 µM [11]: 99%
- viability at 72 h, 250 µM [12]: 95%
- viability at 72 h, 25 µM [13]: 105%
- viability at 72 h, 500 µM [14]: 82%
- viability at 72 h, 25 µM [15]: 101%
- viability at 72 h, 100 µM [16]: 96%
- viability at 72 h, 50 µM [17]: 101%
- viability at 72 h, 100 µM [18]: 104%
- TGI (U-87 MG [24]): Active
- Activity (U-87 MG [25]): Active
- inhibition (U-87 MG [26]): inactive
- Activity (U-87 MG [27]): inactive
